# Compound activity deposited in PubChem BioAssay by Johns Hopkins Ion Channel Center.
# TRPC6 act: mouse TRPC6 channel activation | Q61143 | 0.13% of 310,000 active | AID 2550 | HEK293-TRPC6 membrane potential dye fluorescence; hits give high values | B-score at 10 µM;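 active = B-score of the integrated fluorescence ratio above library mean plus 3 SD, and starting fluorescence ratio within library mean plus 5 SD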;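 note: higher score means more depolarization so channel activation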
# TRPC4 act: activators of mouse TRPC4 channel; B-score at 10 µM; 0.49% of 310,000 active; Q9QUQ5; HEK293 TRPC4beta/mu-opioid, Fluo4 calcium fluorescence; hits give high values;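 active = B-score above 5 SD of library B-scores, and initial fluorescence ratio not above library mean plus 5 SD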;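 note: positive B-score marks a calcium rise read as TRPC4 activation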
# Target sequence (Q9QUQ5 whole entry, looked up): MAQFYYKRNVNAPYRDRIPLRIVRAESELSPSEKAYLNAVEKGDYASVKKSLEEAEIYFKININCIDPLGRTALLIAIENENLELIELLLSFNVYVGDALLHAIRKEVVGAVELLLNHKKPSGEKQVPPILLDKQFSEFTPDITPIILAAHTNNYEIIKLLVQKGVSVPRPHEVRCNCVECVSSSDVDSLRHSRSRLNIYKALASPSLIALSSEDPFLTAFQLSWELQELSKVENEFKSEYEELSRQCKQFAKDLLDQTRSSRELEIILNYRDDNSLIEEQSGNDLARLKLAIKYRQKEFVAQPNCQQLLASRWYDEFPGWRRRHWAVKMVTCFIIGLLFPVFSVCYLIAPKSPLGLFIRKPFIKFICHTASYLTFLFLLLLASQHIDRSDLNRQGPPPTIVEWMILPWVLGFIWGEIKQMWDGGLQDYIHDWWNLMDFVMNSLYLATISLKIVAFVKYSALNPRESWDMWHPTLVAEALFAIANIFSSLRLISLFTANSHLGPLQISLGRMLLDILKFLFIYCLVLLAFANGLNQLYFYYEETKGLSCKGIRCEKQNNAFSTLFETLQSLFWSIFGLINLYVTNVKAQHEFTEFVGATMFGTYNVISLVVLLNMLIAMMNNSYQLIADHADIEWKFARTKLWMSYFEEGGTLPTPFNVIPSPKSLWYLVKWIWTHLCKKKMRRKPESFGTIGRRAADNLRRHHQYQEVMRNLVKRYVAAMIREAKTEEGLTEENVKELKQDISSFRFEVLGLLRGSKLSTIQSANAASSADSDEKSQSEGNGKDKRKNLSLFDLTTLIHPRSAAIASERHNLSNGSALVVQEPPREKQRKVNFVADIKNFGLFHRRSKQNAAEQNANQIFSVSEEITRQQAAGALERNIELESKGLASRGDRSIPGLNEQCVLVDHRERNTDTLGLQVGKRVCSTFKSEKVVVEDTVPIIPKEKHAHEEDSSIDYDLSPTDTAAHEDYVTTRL
#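 Technique: kinetic Fluo4 calcium fluorescence; Test system: TRPC4beta and mu-opioid receptor HEK293 stable cells; Measure: B-scored integrated calcium fluorescence ratio; Benchmarks: low control buffer alone, high control maximal DAMGO; Schedule: 45 min room-temperature Fluo4 loading, 110 s read.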
# TRPC6 inhibitor: inhibitors of mouse TRPC6 channel; Q61143; HEK293-TRPC6, membrane potential dye, ACh-evoked depolarization; hits give low values; B-score at 10 µM; 1.1% of 310,000 active; AID 2553;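 active = B-score under library mean minus 3 SD, initial fluorescence not abnormally high, positive integrated signal ratio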;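 note: B-score derived from integrated fluorescence ratio over the kinetic read; more negative B-score means stronger inhibition of depolarization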
# TRPC4 inh: TRPC4 (mouse) channel inhibition. B-score at 10 µM. HEK293 TRPC4beta/mu-opioid, DAMGO-evoked Fluo4 calcium flux; hits give low values. 0.39% of 300,000 active. Q9QUQ5;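 active = B-score over 3 SD under the library average, no early fluorescence shift, positive overall ratio signal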
#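 Assay system: Stable TRPC4beta/mu-opioid receptor HEK293 cells | Reagent: DAMGO in two steps, submaximal then maximal | Compound dosing: Single concentration per test compound | Signal: Fluo4 Ca2+ flux fluorescence | Evaluation: Per-well B score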
# TRPC4 PAM: allosteric potentiators of mouse TRPC4 channel; Q9QUQ5; HEK293 TRPC4beta/mu-opioid, DAMGO EC20, Fluo-4 Ca2+ flux; hits give high values; B-score at 10 µM; 0.42% of 310,000 active; AID 2227;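 active = B-score of calcium response area above 5 SD of library B-scores, with initial fluorescence ratio within 5 SD of library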;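 note: B-score of integrated fluorescence ratio over time as area under calcium response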
# TRPC4 spec 2: second selectivity test of TRPC6 inhibitors: effect on mouse TRPC4; shares compounds with TRPC6 inhibitor; HEK293 TRPC4/MOR, membrane potential dye fluorescence; channel activated by saturating DAMGO dose; inhibition, % at 10 µM; 42% of 920 active; AID 2776;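 active = compounds whose fluorescence signal differed from control wells by over 3 SD, either direction, in both duplicate plates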
# TRPC4 spec: selectivity of TRPC6 inhibitors: effect on mouse TRPC4 | HEK293 TRPC4/mu-opioid, membrane potential fluorescence | shares compounds with TRPC6 inhibitor | activity change, negative = inhibition, % at 10 µM | AID 2777 | 61% of 920 active;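 active = rise or fall in signal beyond 3 SD of buffer-only wells in both replicate plates, either sign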;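 note: integrated kinetic ratio of fluorescence range over baseline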
# HEK293 MPD ctr 2-1: parental HEK293 nonspecific activity of TRPC6 inhibitors, second screen. 31% of 920 active. shares compounds with TRPC6 inhibitor. signal change vs control, % at 10 µM. parental HEK293 membrane potential dye fluorescence; maximal acetylcholine challenge after compound addition;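 active = membrane potential signal moving either way by over 3 SD of the maximum-effect control, in both duplicate plates, meaning non-specific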
# HEK293 MPD ctr-1: checks TRPC6 inhibitor effects in parental HEK293 cells; parental HEK293 membrane potential dye fluorescence; shares compounds with TRPC6 inhibitor; membrane potential signal change, % at 10 µM; 60% of 920 active;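 active = membrane potential signal shifting up or down by more than 3 SD of buffer-only wells, on both duplicate plates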
# HEK293 MPD ctr-2: counter-screen for TRPC6 modulators: effect in parental HEK293 cells; shares compounds with TRPC6 inhibitor; membrane potential dye fluorescence; membrane potential signal change, % at 10 µM; 51% of 2,400 active; AID 488924;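 active = membrane potential signal moves up or down beyond 5 SD from buffer-only wells, on both duplicate plates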
# HEK293 MPD ctr 2-2: second counter-screen for TRPC6 modulators: effect in parental HEK293 cells; shares compounds with TRPC6 inhibitor; membrane potential dye fluorescence; after compound, maximal acetylcholine stimulation; inhibition, % at 10 µM; 14% of 2,400 active; AID 488926;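 active = membrane potential signal drops by more than 5 SD from the mean control signal, in both duplicate plates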;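 note: plate controls were acetylcholine ECmax control wells for no effect and buffer only wells for full effect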
# TRPC4 ctr mod: mouse TRPC4 off-target activity of TRPC6 modulators; shares compounds with TRPC6 inhibitor; HEK293 TRPC4/mu-opioid, membrane potential fluorescence; percent change from control (negative = decrease, positive = increase), % at 10 µM; 69% of 2,400 active;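 active = membrane potential signal moved up or down beyond 5 SD of buffer control wells, in both duplicate plates, actives on both sides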;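 note: plate controls were assay buffer wells for no effect and DAMGO maximal-effect wells for full effect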
# TRPC4 ctr inh 2: mouse TRPC4 off-target activity of TRPC6 modulators, second screen; inhibition, % at 10 µM; HEK293 TRPC4/mu-opioid, membrane potential dye fluorescence; stimulated with maximal-effect DAMGO; 55% of 2,400 active; shares compounds with TRPC6 inhibitor;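 active = drop in membrane potential signal beyond 5 SD of the control wells in both duplicate plates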;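 note: TRPC4 counter screen for TRPC6 hits run under conditions tuned for TRPC6 not TRPC4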
# TRPC6 inh conf: confirmation of mouse TRPC6 inhibitors | shares compounds with TRPC6 inhibitor | HEK293-TRPC6, membrane potential dye, ACh-evoked depolarization | inhibition, % at 10 µM | 43% of 3,300 active;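 active = fluorescence ratio falls more than 5 SD below the full-stimulation control mean, in both duplicate runs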;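 note: integrated fluorescence ratio of peak minus minimum over baseline after agonist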
# TRPC6 act confirm: confirmation of mouse TRPC6 activators; shares compounds with TRPC6 inhibitor; HEK293-TRPC6 membrane potential dye fluorescence, FDSS; activation, % at 10 µM; 11% of 2,800 active;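 active = ratio signal rise beyond 5 SD above unstimulated control wells' mean, seen in both duplicate runs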;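 note: plate controls were buffer EC0 wells for no effect and acetylcholine ECmax response for full effect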
# Starred values were filed as active, the others as inactive; i = inactive; . = no result given; ! = not confirmed by another sample. Rows were chosen to be rich in hits. Some 2.3% of all compounds tested hit in one or more screens of this group.
SMILES,TRPC6 act,TRPC4 act,TRPC6 inhibitor,TRPC4 inh,TRPC4 PAM,TRPC4 spec 2,TRPC4 spec,HEK293 MPD ctr 2-1,HEK293 MPD ctr-1,TRPC6 inh conf,TRPC6 act confirm,others
Cc1ccc(S(=O)(=O)n2ccc3c2CCCC3=O)cc1,i,i,-5.1*,i,i,.,.,.,.,88%*,.,HEK293 MPD ctr-2=334%*;HEK293 MPD ctr 2-2=166%*;TRPC4 ctr mod=76%*;TRPC4 ctr inh 2=48%*
CCOC(=O)c1oc2ccccc2c1CN1CCN(C)CC1,i,i,i,i,i,.,.,.,.,.,.,
CN(C)c1cc(NC(=O)CNC(C)(C)C)c2ccccc2n1,i,i,-9.2*,i,i,.,.,.,.,i,i,HEK293 MPD ctr-2=-192%*;HEK293 MPD ctr 2-2=i;TRPC4 ctr mod=-36%*;TRPC4 ctr inh 2=50%*
S=C(Nc1cccc(Cl)c1)N(CCCN1CCCC1)Cc1cccn1Cc1ccc(Cl)cc1,i,i,i,i,i,.,.,.,.,.,.,
O=[N+]([O-])c1cccc(OCCN2CCC(Cc3ccccc3)CC2)c1,i,i,-8.4*,i,i,33%*,i,i,i,61%*,i,
CCOC(=O)N1CCC(NC(=O)c2oc3c(F)cccc3c2C)CC1,i,i,i,i,i,.,.,.,.,.,.,
COc1ccc(CCNC(=O)Cn2nnc(-c3cccs3)n2)cc1OC,i,i,-5.8*,i,i,.,.,.,.,i,i,HEK293 MPD ctr-2=i;HEK293 MPD ctr 2-2=i;TRPC4 ctr mod=i;TRPC4 ctr inh 2=i
Cc1ccc2nc(CSc3nnc(-c4ccco4)o3)cc(=O)n2c1,i,i,-5.3*,i,i,.,.,.,.,i,.,HEK293 MPD ctr-2=i;HEK293 MPD ctr 2-2=i;TRPC4 ctr mod=i;TRPC4 ctr inh 2=i
COCCCn1c(=NC(=O)c2ccccc2)c(C#N)cc2c(=O)n3cccc(C)c3nc21,i,i,-6.7*,i,i,.,.,.,.,i,i,HEK293 MPD ctr-2=i;HEK293 MPD ctr 2-2=i;TRPC4 ctr mod=i;TRPC4 ctr inh 2=i
CCCC(=O)Nc1cccc2c1CCCC2,i,i,i,i,i,.,.,.,.,.,.,
O=[N+]([O-])c1cc(C(F)(F)F)ccc1N1CCN(S(=O)(=O)c2ccc3c(c2)CCCC3)CC1,i,i,i,i,i,.,.,.,.,.,.,
COc1ccc(C(=O)N(c2ccccc2)C2C=CS(=O)(=O)C2)cc1 (stereo not given),i,i,i,i,i,.,.,.,.,.,.,
N#CCCN(CCC#N)C(=O)c1ccc(Cl)cc1,i,i,-14*,i,i,.,.,.,.,i,i,HEK293 MPD ctr-2=i;HEK293 MPD ctr 2-2=i;TRPC4 ctr mod=i;TRPC4 ctr inh 2=i
COc1ccc(-c2[nH]n(-c3ccc([N+](=O)[O-])cc3)c(=O)c2C=NCCN2CCNCC2)cc1,i,i,-6.5*,i,i,.,.,.,.,50%*,i,HEK293 MPD ctr-2=-227%*;HEK293 MPD ctr 2-2=i;TRPC4 ctr mod=-42%*;TRPC4 ctr inh 2=50%*
OC(CNCc1ccccc1)(c1ccc(F)cc1)c1ccc(F)cc1,i,i,-5.3*,i,i,.,.,.,.,i,.,HEK293 MPD ctr-2=160%*;HEK293 MPD ctr 2-2=i;TRPC4 ctr mod=36%*;TRPC4 ctr inh 2=56%*
O=C(NCC(=O)N(c1ccc2c(c1)OCCO2)C(C(=O)NC1CCCC1)c1ccco1)c1ccco1 (stereo not given),i,i,-7.7*,i,i,i,1.1%*,i,0.7%*,62%*,.,
CC1CCN(C(=O)c2ccc(COc3ccccc3Cl)o2)CC1,i,i,-6.2*,i,i,.,.,.,.,i,i,HEK293 MPD ctr-2=121%*;HEK293 MPD ctr 2-2=i;TRPC4 ctr mod=25%*;TRPC4 ctr inh 2=i
Cc1[nH]n(-c2ccccc2)c(=O)c1N=Nc1c(O)cc(S(=O)(=O)N(C)C)c2ccccc12,i,i,-8.9*,i,i,.,.,.,.,81%*,i,HEK293 MPD ctr-2=-135%*;HEK293 MPD ctr 2-2=80%*;TRPC4 ctr mod=-34%*;TRPC4 ctr inh 2=86%*
COc1ccc(S(=O)(=O)N2CCN(c3cc(-c4ccccc4)nc4ncnn34)CC2)cc1,i,i,i,i,i,.,.,.,.,.,.,
CCN(CC)CCN(C(=O)c1ccc(C(=O)c2ccccc2)cc1)c1nc2c(OC)cccc2s1,i,i,i,i,i,.,.,.,.,.,.,
CCN(CC)c1nc(OCCNC(=O)Nc2ccccc2)nc(N(CC)CC)n1,i,i,i,i,i,.,.,.,.,.,.,
CC(=O)c1ccc(N2CCN(C(=O)CCCn3c(=O)[nH]c4ccccc4c3=O)CC2)cc1,i,i,i,i,i,.,.,.,.,.,.,
COc1ccc2[nH]c(=O)c(CN(C(C)=O)C3CCCCC3)cc2c1,i,i,i,i,i,.,.,.,.,.,.,
C[n+]1cccc2ccc3c(c21)OC(N)=C(C#N)C3c1ccccc1 (stereo not given),i,i,-9.2*,i,i,.,.,.,.,74%*,i,HEK293 MPD ctr-2=-284%*;HEK293 MPD ctr 2-2=80%*;TRPC4 ctr mod=-48%*;TRPC4 ctr inh 2=60%*
COc1ccccc1CNC(=O)COC(=O)c1cc([N+](=O)[O-])ccc1N1CCOCC1,i,i,-5.1*,i,i,.,.,.,.,i,.,HEK293 MPD ctr-2=i;HEK293 MPD ctr 2-2=i;TRPC4 ctr mod=14%*;TRPC4 ctr inh 2=i
Cc1ccccc1-n1c(SCC(=O)O)nc2sc3c(c2c1=O)CCCC3,i,i,i,i,i,.,.,.,.,.,.,
O=c1c2c3c(sc2nc(N2CCNCC2)n1-c1cccc(Cl)c1)CCCCC3,i,i,-7.2*,i,i,60%*,i,i,i,60%*,i,
CCOCCOc1nc(C)cc(C)c1S(=O)(=O)c1ccccc1C,i,i,i,i,i,.,.,.,.,.,.,
O=C(CCCC1=NS(=O)(=O)c2ccccc2N1)N1CCN(c2ccccc2)CC1,i,i,-5.7*,i,i,.,.,.,.,47%*,.,HEK293 MPD ctr-2=i;HEK293 MPD ctr 2-2=i;TRPC4 ctr mod=i;TRPC4 ctr inh 2=i
